Activity calls are given as the source filed them. The rule behind the calls is not given here.

Experimental findings from ChEMBL document CHEMBL3351969, “Chalcone based azacarboline analogues as novel antitubulin agents: design, synthesis, biological evaluation and molecular modelling studies” (Eur J Med Chem, 2014) are described below.

Holding throughout (assay type): functional
In one assay the test system is THP-1. Description: Cytotoxicity against human THP1 cells assessed as growth inhibition at 50 uM after 48 hrs by sulforhodamine B assay. As to conditions: for inhibition of growth at 50 µM: THP-1, 48 h, read-out: GI. In outline:
(§1)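 Single-point SRB screen at 50 µM. Cells were seeded and grown 24 h at 37°C in a CO2 incubator, then exposed to compound in complete medium for 48 h. Cells were fixed with 50% TCA for 1 h at 4°C, water-washed, and stained with 0.4% SRB in 1% acetic acid for 30 min. After 1% TCA washes, dye was dissolved in Tris-HCl (0.01 M, pH 10.4) and OD read at 540 nm.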

The subject of the next assay is COLO 205. As to the kind of experiment: Cytotoxicity against human COLO205 cells assessed as growth inhibition at 50 uM after 48 hrs by sulforhodamine B assay. As to conditions: for inhibition of growth at 50 µM: COLO 205, 48 h, read-out: GI. In outline: as §1
(Sulforhodamine B stains cellular protein and so reports cell mass.)

For a further assay, the system named is HCT-116. Description: (§2) Cytotoxicity against human HCT116 cells assessed as growth inhibition at 50 uM after 48 hrs by sulforhodamine B assay. Summed up:
as §1

For the next assay, the system named is A549. As to the kind of experiment: Cytotoxicity against human A549 cells assessed as growth inhibition at 50 uM after 48 hrs by sulforhodamine B assay. The following applies: for inhibition of growth at 50 µM: A549, 48 h, read-out: GI. In outline:
as §1

A short description of assay [1]: as §2. As to conditions: HCT-116, 48 h, read-out: GI. In outline: as §1

For `CC(=O)n1c2cccc(Cl)c2c2cc(-c3ccc([N+](=O)[O-])cc3)nnc21`, in the assay on THP-1, the inhibition of growth at 50 µM turned out to be 14%. Moreover, the “growth inhibition (GI)” value in the assay on COLO 205, in the assay on HCT-116 and with A549 was “inactive” throughout.
Consider `CC(=O)Nc1ccccc1-c1cc2c3ccccc3n(C(C)=O)c2nn1`, for which the inhibition of growth at 50 µM with THP-1 was determined as 51%; in the assay with COLO 205 it was 50%; in assay [1], 49%. The “growth inhibition (GI)” value in the assay on A549 is “inactive”.
For `CC(=O)n1c2cccc(Br)c2c2cc(-c3ccc(Br)cc3)nnc21`, the “growth inhibition (GI)” value with THP-1, in the assay with COLO 205, with HCT-116 and in the assay on A549 was “inactive” throughout.
Turning to `CC(=O)n1c2cccc(I)c2c2cc(-c3cccc4ccccc34)nnc21`, in the assay with THP-1, the inhibition of growth at 50 µM came out at 29%. Besides, the “growth inhibition (GI)” value with COLO 205, in the assay on HCT-116 and in the assay with A549 was “inactive” each time.
As for `CC(=O)n1c2cccc(I)c2c2cc(-c3ccc4ccccc4c3)nnc21`, the inhibition of growth at 50 µM in the assay on THP-1 was found to be 25%. The “growth inhibition (GI)” value in the assay on COLO 205, with HCT-116 and with A549 was “inactive” in each case.
As to `CC(=O)n1c2ccccc2c2cc(-c3ccc(Br)cc3)nnc21`, the values for the inhibition of growth at 50 µM (in the assay with THP-1; in the assay with COLO 205; in assay [1]) were 25%, 20% and 24%, respectively. Also, the “growth inhibition (GI)” value with A549 was “inactive”.
For `CC(=O)n1c2cccc(Br)c2c2cc(-c3cccc4ccccc34)nnc21`, the inhibition of growth at 50 µM in the assay with THP-1 is 44%; with COLO 205, 12%; in assay [1], 18%; with A549 it was 9%.
For the compound `CC(=O)n1c2cc(Br)cc(Br)c2c2cc(-c3ccc(Br)cc3)nnc21`, the “growth inhibition (GI)” value in the assay on THP-1, in the assay with COLO 205, in the assay on HCT-116 and with A549 was “inactive” each time.
`CC(=O)n1c2cc(Br)cc(Br)c2c2cc(-c3ccc4ccccc4c3)nnc21`: the inhibition of growth at 50 µM in the assay on THP-1 was determined as 26%. In addition, the “growth inhibition (GI)” value with COLO 205, in the assay on HCT-116 and with A549 was “inactive” in each case.
In the case of `COc1ccc(-c2cc3c4c(Br)cccc4n(C(C)=O)c3nn2)cc1`, the inhibition of growth at 50 µM in the assay with THP-1 was determined as 35%; in the assay on COLO 205 it was 10%; in assay [1] it was 17%; with A549, 7%.
With `COc1ccc(-c2cc3c4c(I)cccc4n(C(C)=O)c3nn2)cc1`, the inhibition of growth at 50 µM in the assay on THP-1 amounted to 22%; with COLO 205, 9%. The “growth inhibition (GI)” value with HCT-116 and in the assay with A549 was “inactive” throughout.
As to `CC(=O)n1c2cccc(Cl)c2c2cc(-c3ccc(Br)cc3)nnc21`, the inhibition of growth at 50 µM with THP-1 was found to be 15%; in the assay with COLO 205 it was 10%. The “growth inhibition (GI)” value with HCT-116 and in the assay on A549 was “inactive” throughout.
`CC(=O)n1c2cc(Br)cc(Br)c2c2cc(-c3ccccc3)nnc21`: the inhibition of growth at 50 µM with THP-1 was 21%. Further, the “growth inhibition (GI)” value with COLO 205, in the assay with HCT-116 and with A549 was “inactive” each time.
As to `CC(=O)n1c2cccc(Br)c2c2cc(-c3ccc(Cl)cc3)nnc21`, the “growth inhibition (GI)” value in the assay with THP-1, in the assay on COLO 205, with HCT-116 and in the assay with A549 was “inactive” throughout.
For the compound `CC(=O)n1c2cccc(Cl)c2c2cc(-c3ccccc3)nnc21`, the inhibition of growth at 50 µM in the assay with THP-1 turned out to be 50%; in the assay on COLO 205, 22%; in assay [1] it was 29%. The “growth inhibition (GI)” value in the assay on A549 was “inactive”.
On to `COc1ccc(-c2cc3c4c(Br)cccc4n(C(C)=O)c3nn2)cc1OC`, for which the inhibition of growth at 50 µM in the assay on THP-1 stood at 51%; in the assay with COLO 205 it was 21%; in assay [1], 23%; in the assay on A549, 11%.
As for `CC(=O)n1c2cccc(I)c2c2cc(-c3ccc(Br)cc3)nnc21`, the “growth inhibition (GI)” value in the assay on THP-1, with COLO 205, with HCT-116 and in the assay with A549 was “inactive” each time.
`COc1cc(-c2cc3c4c(I)cccc4n(C(C)=O)c3nn2)cc(OC)c1OC`: the inhibition of growth at 50 µM was determined as 40% in the assay on THP-1, 24% with COLO 205, 23% in assay [1] and 19% with A549.
With `CC(=O)n1c2cc(Br)cc(Br)c2c2cc(-c3ccc(F)cc3)nnc21`, the “growth inhibition (GI)” value with THP-1, with COLO 205, in the assay with HCT-116 and in the assay with A549 was “inactive” throughout.
In the case of `CC(=O)n1c2cccc(Br)c2c2cc(-c3ccc4ccccc4c3)nnc21`, the inhibition of growth at 50 µM was 40% in the assay on THP-1, 14% in the assay on COLO 205, 18% in assay [1] and 8% with A549.
For `CC(=O)n1c2cccc(Cl)c2c2cc(-c3ccc[nH]3)nnc21`, the inhibition of growth at 50 µM in the assay with THP-1 was 53%; with COLO 205, 34%; in assay [1] it was 37%; in the assay with A549, 16%.
Turning to `CC(=O)n1c2cccc(I)c2c2cc(-c3ccccc3)nnc21`, the inhibition of growth at 50 µM in the assay on THP-1 worked out at 20%. Further, the “growth inhibition (GI)” value in the assay on COLO 205, in the assay with HCT-116 and in the assay with A549 was “inactive” each time.
With `COc1ccc(-c2cc3c4c(I)cccc4n(C(C)=O)c3nn2)cc1OC`, the inhibition of growth at 50 µM in the assay with THP-1 amounted to 33%; with COLO 205, 14%; in assay [1], 13%; in the assay on A549, 11%.
For the compound `CC(=O)n1c2ccccc2c2cc(-c3ccc(F)cc3)nnc21`, the results for the inhibition of growth at 50 µM (in the assay on THP-1; in the assay on COLO 205; in assay [1]) were 42%, 40% and 36%, respectively. For the same compound, the “growth inhibition (GI)” value in the assay with A549 was “inactive”.
As for `CC(=O)n1c2ccccc2c2cc(-c3ccc([N+](=O)[O-])cc3)nnc21`, the inhibition of growth at 50 µM in the assay with THP-1 was determined as 19%; with COLO 205 it was 17%; in assay [1], 19%. Further, in the assay on A549, the “growth inhibition (GI)” value is “inactive”.
For the compound `CC(=O)n1c2ccccc2c2cc(-c3ccc(Cl)cc3)nnc21`, the inhibition of growth at 50 µM with THP-1 turned out to be 39%; in the assay on COLO 205, 35%; in assay [1], 35%. In addition, the “growth inhibition (GI)” value with A549 is “inactive”.
For `COc1cc(-c2cc3c4c(Br)cccc4n(C(C)=O)c3nn2)cc(OC)c1OC`, the inhibition of growth at 50 µM in the assay on THP-1 was 59%; with COLO 205, 36%; in assay [1] it was 43%; in the assay with A549, 17%.
Regarding `CC(=O)Nc1cccc(-c2cc3c4ccccc4n(C(C)=O)c3nn2)c1`, the inhibition of growth at 50 µM in the assay with THP-1 was found to be 49%; with COLO 205, 47%; in assay [1], 48%. In addition, the “growth inhibition (GI)” value in the assay with A549 was “inactive”.
As for `CC(=O)n1c2cccc(I)c2c2cc(-c3ccc(Cl)cc3)nnc21`, the “growth inhibition (GI)” value in the assay with THP-1, in the assay on COLO 205, with HCT-116 and with A549 was “inactive” in each case.
As to `CC(=O)n1c2cc(Br)cc(Br)c2c2cc(-c3cccc4ccccc34)nnc21`, the inhibition of growth at 50 µM in the assay with THP-1 is 24%. For the same compound, the “growth inhibition (GI)” value in the assay with COLO 205, with HCT-116 and in the assay with A549 was “inactive” throughout.
For the compound `CC(=O)n1c2cccc(I)c2c2cc(-c3ccc([N+](=O)[O-])cc3)nnc21`, the “growth inhibition (GI)” value in the assay on THP-1, in the assay on COLO 205, with HCT-116 and in the assay with A549 was “inactive” throughout.
For `CC(=O)n1c2cccc(Br)c2c2cc(-c3ccccc3)nnc21`, in the assay with THP-1, the inhibition of growth at 50 µM was 27%. The “growth inhibition (GI)” value in the assay with COLO 205, in the assay with HCT-116 and with A549 was “inactive” throughout.
On to `CC(=O)n1c2cccc(Cl)c2c2cc(-c3ccc(Cl)cc3)nnc21`, for which the inhibition of growth at 50 µM in the assay on THP-1 was 19%; with COLO 205, 12%; in assay [1], 17%; with A549 it was 5%.
Consider `CC(=O)n1c2cccc(Br)c2c2cc(-c3ccc([N+](=O)[O-])cc3)nnc21`, for which the “growth inhibition (GI)” value in the assay with THP-1, with COLO 205, in the assay with HCT-116 and in the assay on A549 was “inactive” throughout.
